Results on 29 molecules are retold here after ChEMBL document CHEMBL1139765, “Synthesis, resolution, and antiplatelet activity of 3-substituted 1(3H)-isobenzofuranone” (2007).

For test [1], the system named is Plasma. Description: Antiplatelet activity in human platelet rich plasma assessed as inhibition of ADP-induced platelet aggregation. In kind it is functional. Put shortly:
(§1)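 PRP was prepared from whole blood of healthy volunteers. Compounds were added to PRP at 10, 20, 50 and 100, with aspirin at 5 as reference and PEG-400 as vehicle control. Aggregation was induced with ADP or arachidonic acid, and IE50 was derived from the concentration series.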

In test [2] the test system is Plasma. Kind of test: Antiplatelet activity in human platelet rich plasma assessed as inhibition of arachidonic acid-induced platelet aggregation. In kind it is functional. The procedure, abridged: as §1

`CCCCCC[C@@H]1OC(=O)c2ccccc21`: the IE50 in the test with Plasma [1] worked out at 217 µM; in the test on Plasma [2], 18.5 µM. The like results for `CCCCCC/C=C1\OC(=O)c2ccccc21` were, in that order, 289 µM and 18 µM. The like results for `CCC/C=C1\OC(=O)c2ccccc21` [Z-butylidenephthalide] were, in that order, 204 µM and 16.1 µM. Take `CCC[C@@H]1OC(=O)c2ccccc21`: the IE50 came out at 142 µM in the test on Plasma [1] and 16.9 µM in the test with Plasma [2].

For the molecule `CC/C=C1\OC(=O)c2ccccc21`, the IE50 in the test with Plasma [1] was determined as 171 µM; with Plasma [2] it was 16.1 µM.

Turning to `CCCC[C@@H]1OC(=O)c2ccccc21` [(3S)-BUTYLPHTHALIDE], the IE50 was 193 µM with Plasma [1] and 16.1 µM in the test with Plasma [2]. The like results for `CCCCC[C@@H]1OC(=O)c2ccccc21` were, in that order, 203 µM and 17.9 µM. The corresponding values for `CCCCCCC1OC(=O)c2ccccc21` (configuration not stated) are 220 µM and 15.8 µM. The like results for `CCCC/C=C1\OC(=O)c2ccccc21` were, in that order, 201 µM and 17.6 µM. Take `CC(C)CC[C@H]1OC(=O)c2ccccc21`: the figures for the IE50 in the test on Plasma [1] and in the test with Plasma [2] were 116 µM and 14.3 µM, respectively. The like results for `CCCCC/C=C1\OC(=O)c2ccccc21` were, in that order, 243 µM and 17.1 µM. The like results for `CCCC1OC(=O)c2ccccc21` (configuration not stated) were, in that order, 133 µM and 14.9 µM. As for `CCCCCC[C@H]1OC(=O)c2ccccc21`, the IE50 with Plasma [1] is 139 µM; in the test on Plasma [2], 14.4 µM.

With `CCCC[C@H]1OC(=O)c2ccccc21`, the IE50 with Plasma [1] is 94.7 µM; with Plasma [2], 13.2 µM. The like results for `CC[C@@H]1OC(=O)c2ccccc21` were, in that order, 209 µM and 16.9 µM. `CCCCCCCC1OC(=O)c2ccccc21` (configuration not stated): the values for the IE50 in the test with Plasma [1] and in the test with Plasma [2] were 153 µM and 16.1 µM, respectively.

`CCCCCCC[C@@H]1OC(=O)c2ccccc21`: the IE50 in the test on Plasma [1] amounted to 176 µM; with Plasma [2], 18.7 µM. The like results for `CCC1OC(=O)c2ccccc21` (configuration not stated) were, in that order, 164 µM and 15.2 µM.

With `CC(C)C/C=C1\OC(=O)c2ccccc21`, the IE50 with Plasma [1] worked out at 204 µM; in the test on Plasma [2], 17.9 µM. The like results for `CCCCC[C@H]1OC(=O)c2ccccc21` were, in that order, 178 µM and 15.1 µM. The like results for `CC(=O)Oc1ccccc1C(=O)O` [ASPIRIN] were, in that order, 118 µM and 12.3 µM. The like results for `CCCCCC1OC(=O)c2ccccc21` (configuration not stated) were, in that order, 180 µM and 16.4 µM.

As for `CCC[C@H]1OC(=O)c2ccccc21`, the figures for the IE50 in the test with Plasma [1] and in the test with Plasma [2] were 112 µM and 13.8 µM, respectively. The corresponding values for `CC(C)CC[C@@H]1OC(=O)c2ccccc21` are 207 µM and 17.2 µM. The like results for `CC(C)CCC1OC(=O)c2ccccc21` (configuration not stated) were, in that order, 201 µM and 15.4 µM. In the case of `C/C=C1\OC(=O)c2ccccc21`, the IE50 in the test with Plasma [2] amounted to 16 µM.

As to `CC[C@H]1OC(=O)c2ccccc21`, the IE50 with Plasma [1] came out at 114 µM; in the test with Plasma [2], 14.1 µM. The like results for `CCCCCCC[C@H]1OC(=O)c2ccccc21` were, in that order, 143 µM and 14.7 µM. Regarding `CCCCC1OC(=O)c2ccccc21` (stereo not drawn) [RAC-3-N-BUTYLPHTHALIDE], the IE50 was 170 µM in the test on Plasma [1] and 14.5 µM in the test with Plasma [2].
